Data from ChEMBL document CHEMBL1149815, “New amido derivatives as potential BKCa potassium channel activators. XI” (Eur J Med Chem, 2008).

Experiments:
Assay type in all cases: tissue-based
[1] = target: Calcium-activated potassium channel subunit alpha-1 (Rattus norvegicus, UniProt Q62976); assay: (§1) Induction of BK channel mediated vasorelaxation activity in Kcl-induced contraction in Wistar rat aorta
How it was run: (§2)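 Endothelium-denuded thoracic aortic rings from male normotensive Wistar rats (250-350 g), equilibrated 60 min. Denudation was confirmed by acetylcholine relaxation below 10% of KCl tone. Rings were precontracted with 20 mM KCl; at plateau, 3-fold increasing concentrations were added cumulatively. Efficacy was maximal relaxation as % of KCl tone. pIC50 was -log molar concentration halving tone, not derived if efficacy was below 50%. 5-10 experiments.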

[2] = target: Calcium-activated potassium channel subunit alpha-1 (Rattus norvegicus) (UniProt Q62976); assay: as §1; how it was run: as §2
Sequence of Calcium-activated potassium channel subunit alpha-1 (Rattus norvegicus) (Q62976 whole entry): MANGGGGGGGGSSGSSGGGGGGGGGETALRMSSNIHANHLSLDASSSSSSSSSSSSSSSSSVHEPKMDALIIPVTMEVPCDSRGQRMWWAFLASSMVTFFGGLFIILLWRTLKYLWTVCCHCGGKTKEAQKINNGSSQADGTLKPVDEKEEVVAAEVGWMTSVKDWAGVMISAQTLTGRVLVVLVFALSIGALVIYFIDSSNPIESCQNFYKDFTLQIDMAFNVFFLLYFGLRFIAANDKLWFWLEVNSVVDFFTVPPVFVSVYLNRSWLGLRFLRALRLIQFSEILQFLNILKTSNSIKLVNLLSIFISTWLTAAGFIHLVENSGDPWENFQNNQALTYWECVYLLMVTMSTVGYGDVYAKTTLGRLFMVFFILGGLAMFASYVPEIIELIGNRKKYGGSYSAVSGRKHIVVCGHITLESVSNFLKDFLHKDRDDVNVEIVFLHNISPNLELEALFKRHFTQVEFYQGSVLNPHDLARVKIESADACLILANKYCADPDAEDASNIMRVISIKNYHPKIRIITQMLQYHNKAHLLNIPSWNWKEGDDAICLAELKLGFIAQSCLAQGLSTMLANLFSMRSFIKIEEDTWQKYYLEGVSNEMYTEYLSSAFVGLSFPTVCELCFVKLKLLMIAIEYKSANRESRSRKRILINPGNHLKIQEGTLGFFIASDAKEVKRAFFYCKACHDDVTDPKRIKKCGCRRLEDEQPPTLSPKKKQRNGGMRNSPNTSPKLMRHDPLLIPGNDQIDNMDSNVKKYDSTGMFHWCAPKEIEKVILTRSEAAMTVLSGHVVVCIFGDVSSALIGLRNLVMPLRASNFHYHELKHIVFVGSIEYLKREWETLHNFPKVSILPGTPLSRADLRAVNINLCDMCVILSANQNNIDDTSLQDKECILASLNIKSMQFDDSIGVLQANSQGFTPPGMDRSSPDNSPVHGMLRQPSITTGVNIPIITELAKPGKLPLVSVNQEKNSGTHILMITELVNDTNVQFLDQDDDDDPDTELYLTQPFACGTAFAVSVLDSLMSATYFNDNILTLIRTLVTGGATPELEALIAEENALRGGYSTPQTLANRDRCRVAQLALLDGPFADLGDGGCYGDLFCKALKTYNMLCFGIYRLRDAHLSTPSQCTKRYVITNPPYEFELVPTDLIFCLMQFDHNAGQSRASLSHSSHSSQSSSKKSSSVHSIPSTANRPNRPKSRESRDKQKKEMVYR

[3] = target: Calcium-activated potassium channel subunit alpha-1 (Rattus norvegicus) (UniProt Q62976); assay: Induction of BK channel mediated vasorelaxation activity in Kcl-induced contraction in Wistar rat aorta in presence of IbTX; how it was run: as §2

Sequence of Calcium-activated potassium channel subunit alpha-1 (Q62976 whole entry): as above

For `COc1ccccc1CC(=O)Nc1cc(C)ccc1O`, the IC50 [1] was 24.5 µM and the Emax [2] was 61%.
Molecule `COc1ccccc1CC(=O)Nc1ccccc1F` has an Emax [2] of 28%.
`COc1ccccc1CC(=O)NCc1ccccc1` was tested, and the Emax [2] was 25%.
For `COc1ccc([N+](=O)[O-])cc1NC(=O)Cc1ccccc1O`, the IC50 [1] was 18.2 µM and the Emax [2] was 82%.
With `COc1ccccc1C(=O)NCc1ccccc1` the Emax [2] was 23%.
Molecule `O=C(Cc1ccccc1O)NCc1ccccc1[N+](=O)[O-]` has an Emax [2] of 40%.
`COc1ccccc1CC(=O)Nc1cc([N+](=O)[O-])ccc1OC` gave an Emax [2] of 21%.
For `O=C(Cc1ccccc1O)NCc1ccccc1`, the Emax [2] was 33%.
Molecule `O=C(Cc1ccccc1C(F)(F)F)Nc1cc(Cl)ccc1O` has an Emax [2] of 50%.
`COc1ccccc1CNC(=O)Cc1ccccc1OC` showed an Emax [2] of 22%.
Work on `O=C(NCc1ccccc1[N+](=O)[O-])c1ccccc1O` yielded an Emax [2] of 47%.
With `O=C(Cc1ccccc1O)Nc1ccc([N+](=O)[O-])cc1` the IC50 [1] was 22.9 µM and the Emax [2] was 79%.
Work on `O=C(Cc1ccccc1O)Nc1ccccc1` yielded an Emax [2] of 40%.
In the case of `COc1ccccc1C(=O)NCc1ccccc1[N+](=O)[O-]`, the Emax [2] is reported as 29%.
`COc1ccccc1CNC(=O)c1ccccc1OC` showed an Emax [2] of 16%.
`Cc1cc([N+](=O)[O-])ccc1NC(=O)Cc1ccccc1O` showed an Emax [3] of 32%, an IC50 [1] of 20 µM and an Emax [2] of 84%.
`O=C(Cc1ccccc1C(F)(F)F)Nc1ccccc1F` was tested, and the IC50 [1] was 27.5 µM and the Emax [2] was 55%.
`COc1ccccc1CC(=O)Nc1ccc([N+](=O)[O-])cc1` was tested, and the Emax [2] was 29%.
Molecule `COc1ccccc1CNC(=O)Cc1ccccc1O` has an Emax [2] of 40%.
Molecule `O=C(NCc1ccccc1)c1ccccc1O` has an Emax [2] of 47%.
`COc1ccccc1CC(=O)Nc1cc(Cl)ccc1O` showed an Emax [2] of 37%.
`O=C(Cc1ccccc1O)Nc1ccccc1F` gave an Emax [2] of 43%.
In the case of `O=c1[nH]c2cc(C(F)(F)F)ccc2n1-c1cc(C(F)(F)F)ccc1O`, the IC50 [1] is reported as 4.37 µM.
